Assay: Cytotoxicity against BALB/c mouse TH2 cells after 48 hrs by Trypan blue assay
Type: cell-based
Conditions: read-out: LD50
Outline: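 Splenocytes from OVA/alum-immunized female Balb-C mice (6-8 weeks) in RPMI-1640 at 1.3 × 10^6 cells/mL, exposed to compound in DMSO with OVA allergen for 48 h. Adherent cells stained with trypan blue and counted visually on a hemocytometer to assess viability.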

| SMILES | CC50 at 48 h [nM] |
| --- | --- |
| C[C@@H]1C[C@H]2[C@@H]3CCC4=CC(=O)C=C[C@]4(C)[C@@]3(F)[C@@H](O)C[C@]2(C)[C@@]1(O)C(=O)CO [DEXAMETHASONE] | > 7100 |
| CC(=O)O[C@H]1[C@H](C)OC(=O)[C@@H](NC(=O)c2cccc(NC=O)c2O)[C@@H](C)OC(=O)[C@@H]1Cc1ccccc1 [SPLENOCIN A] | > 1800 |
| CC(C)C(=O)O[C@H]1[C@H](C)OC(=O)[C@@H](NC(=O)c2cccc(NC=O)c2O)[C@@H](C)OC(=O)[C@@H]1Cc1ccccc1 [SPLENOCIN B] | > 1700 |
| CCC(C)C(=O)O[C@H]1[C@H](C)OC(=O)[C@@H](NC(=O)c2cccc(NC=O)c2O)[C@@H](C)OC(=O)[C@@H]1Cc1ccccc1 (some centres undefined) [SPLENOCIN C] | > 560 |
| CC[C@H]1C(=O)O[C@H](C)[C@H](NC(=O)c2cccc(NC=O)c2O)C(=O)O[C@@H](C)[C@@H]1OC(=O)c1ccccc1 [SPLENOCIN D] | > 550 |
| CCCC[C@H]1C(=O)O[C@H](C)[C@H](NC(=O)c2cccc(NC=O)c2O)C(=O)O[C@@H](C)[C@@H]1OC(=O)c1ccccc1 [SPLENOCIN E] | > 570 |
| CCCCC[C@H]1C(=O)O[C@H](C)[C@H](NC(=O)c2cccc(NC=O)c2O)C(=O)O[C@@H](C)[C@@H]1OC(=O)c1ccccc1 [SPLENOCIN F] | > 560 |
| CCCCCC[C@H]1C(=O)O[C@H](C)[C@H](NC(=O)c2cccc(NC=O)c2O)C(=O)O[C@@H](C)[C@@H]1OC(=O)c1ccccc1 [SPLENOCIN G] | > 550 |
| CCCCC(C)C[C@H]1C(=O)O[C@H](C)[C@H](NC(=O)c2cccc(NC=O)c2O)C(=O)O[C@@H](C)[C@@H]1OC(=O)c1ccccc1 (some centres undefined) [SPLENOCIN H] | > 1600 |
| C[C@@H]1OC(=O)[C@@H](NC(=O)c2cccc(NC=O)c2O)[C@@H](C)OC(=O)[C@H](Cc2ccccc2)[C@H]1OC(=O)c1ccccc1 [SPLENOCIN I] | > 540 |
| C[C@@H]1OC(=O)[C@@H](NC(=O)c2cccc(NC=O)c2O)[C@@H](C)OC(=O)[C@H](Cc2ccccc2)[C@H]1O [SPLENOCIN J] | > 6000 |

Assay: Inhibition of pro-inflammatory cytokine IL1 production in ovalbumin-stimulated BALB/c mouse APC at 10 nM after 48 hrs by sandwich-ELISA relative to control
Type: functional
Parameters: scale not given: the % may be the effect or the level left
Conditions: not given
Outline: (§1)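 Splenocytes from female Balb-C mice (6-8 weeks) immunized subcutaneously weekly for four weeks with 25 µg OVA adsorbed to 1 mg alum in PBS. Cells in RPMI-1640 at 1.3 × 10^6 cells/mL, given compound in DMSO plus OVA allergen; DMSO and DMSO+OVA replicate wells as controls. After 48 h incubation, supernatant cytokine measured by colorimetric sandwich ELISA.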

| SMILES | Activity [%] |
| --- | --- |
| CC(C)C(=O)O[C@H]1[C@H](C)OC(=O)[C@@H](NC(=O)c2cccc(NC=O)c2O)[C@@H](C)OC(=O)[C@@H]1Cc1ccccc1 [SPLENOCIN B] | 85 |
| CCCCCC[C@H]1C(=O)O[C@H](C)[C@H](NC(=O)c2cccc(NC=O)c2O)C(=O)O[C@@H](C)[C@@H]1OC(=O)c1ccccc1 [SPLENOCIN G] | 85 |

Assay: Inhibition of pro-inflammatory cytokine IL5 production in ovalbumin-stimulated BALB/c mouse TH2 cells after 48 hrs by sandwich-ELISA
Type: functional, cell-based
Conditions: TH2, 48 h
Outline: as §1

| SMILES | IC50 [nM] |
| --- | --- |
| C[C@@H]1C[C@H]2[C@@H]3CCC4=CC(=O)C=C[C@]4(C)[C@@]3(F)[C@@H](O)C[C@]2(C)[C@@]1(O)C(=O)CO [DEXAMETHASONE] | 5 |
| CC(=O)O[C@H]1[C@H](C)OC(=O)[C@@H](NC(=O)c2cccc(NC=O)c2O)[C@@H](C)OC(=O)[C@@H]1Cc1ccccc1 [SPLENOCIN A] | 3.1 |
| CC(C)C(=O)O[C@H]1[C@H](C)OC(=O)[C@@H](NC(=O)c2cccc(NC=O)c2O)[C@@H](C)OC(=O)[C@@H]1Cc1ccccc1 [SPLENOCIN B] | 1.8 |
| CCC(C)C(=O)O[C@H]1[C@H](C)OC(=O)[C@@H](NC(=O)c2cccc(NC=O)c2O)[C@@H](C)OC(=O)[C@@H]1Cc1ccccc1 (some centres undefined) [SPLENOCIN C] | 6.7 |
| CC[C@H]1C(=O)O[C@H](C)[C@H](NC(=O)c2cccc(NC=O)c2O)C(=O)O[C@@H](C)[C@@H]1OC(=O)c1ccccc1 [SPLENOCIN D] | 47.9 |
| CCCC[C@H]1C(=O)O[C@H](C)[C@H](NC(=O)c2cccc(NC=O)c2O)C(=O)O[C@@H](C)[C@@H]1OC(=O)c1ccccc1 [SPLENOCIN E] | 16.6 |
| CCCCC[C@H]1C(=O)O[C@H](C)[C@H](NC(=O)c2cccc(NC=O)c2O)C(=O)O[C@@H](C)[C@@H]1OC(=O)c1ccccc1 [SPLENOCIN F] | 9.4 |
| CCCCCC[C@H]1C(=O)O[C@H](C)[C@H](NC(=O)c2cccc(NC=O)c2O)C(=O)O[C@@H](C)[C@@H]1OC(=O)c1ccccc1 [SPLENOCIN G] | 5 |
| CCCCC(C)C[C@H]1C(=O)O[C@H](C)[C@H](NC(=O)c2cccc(NC=O)c2O)C(=O)O[C@@H](C)[C@@H]1OC(=O)c1ccccc1 (some centres undefined) [SPLENOCIN H] | 4.3 |
| C[C@@H]1OC(=O)[C@@H](NC(=O)c2cccc(NC=O)c2O)[C@@H](C)OC(=O)[C@H](Cc2ccccc2)[C@H]1OC(=O)c1ccccc1 [SPLENOCIN I] | 15.8 |
| C[C@@H]1OC(=O)[C@@H](NC(=O)c2cccc(NC=O)c2O)[C@@H](C)OC(=O)[C@H](Cc2ccccc2)[C@H]1O [SPLENOCIN J] | 1020 |

Assay: Inhibition of pro-inflammatory cytokine IL13 production in ovalbumin-stimulated BALB/c mouse TH2 cells after 48 hrs by sandwich-ELISA
Type: functional, cell-based
Conditions: TH2, 48 h
Outline: as §1

| SMILES | IC50 [nM] |
| --- | --- |
| C[C@@H]1C[C@H]2[C@@H]3CCC4=CC(=O)C=C[C@]4(C)[C@@]3(F)[C@@H](O)C[C@]2(C)[C@@]1(O)C(=O)CO [DEXAMETHASONE] | 5 |
| CC(C)C(=O)O[C@H]1[C@H](C)OC(=O)[C@@H](NC(=O)c2cccc(NC=O)c2O)[C@@H](C)OC(=O)[C@@H]1Cc1ccccc1 [SPLENOCIN B] | 1.6 |
| CCC(C)C(=O)O[C@H]1[C@H](C)OC(=O)[C@@H](NC(=O)c2cccc(NC=O)c2O)[C@@H](C)OC(=O)[C@@H]1Cc1ccccc1 (some centres undefined) [SPLENOCIN C] | 7.3 |
| CC[C@H]1C(=O)O[C@H](C)[C@H](NC(=O)c2cccc(NC=O)c2O)C(=O)O[C@@H](C)[C@@H]1OC(=O)c1ccccc1 [SPLENOCIN D] | 43.7 |
| CCCC[C@H]1C(=O)O[C@H](C)[C@H](NC(=O)c2cccc(NC=O)c2O)C(=O)O[C@@H](C)[C@@H]1OC(=O)c1ccccc1 [SPLENOCIN E] | 15.9 |
| CCCCC[C@H]1C(=O)O[C@H](C)[C@H](NC(=O)c2cccc(NC=O)c2O)C(=O)O[C@@H](C)[C@@H]1OC(=O)c1ccccc1 [SPLENOCIN F] | 6.8 |
| CCCCCC[C@H]1C(=O)O[C@H](C)[C@H](NC(=O)c2cccc(NC=O)c2O)C(=O)O[C@@H](C)[C@@H]1OC(=O)c1ccccc1 [SPLENOCIN G] | 5.2 |
| CCCCC(C)C[C@H]1C(=O)O[C@H](C)[C@H](NC(=O)c2cccc(NC=O)c2O)C(=O)O[C@@H](C)[C@@H]1OC(=O)c1ccccc1 (some centres undefined) [SPLENOCIN H] | 5.1 |
| C[C@@H]1OC(=O)[C@@H](NC(=O)c2cccc(NC=O)c2O)[C@@H](C)OC(=O)[C@H](Cc2ccccc2)[C@H]1OC(=O)c1ccccc1 [SPLENOCIN I] | 15.2 |
| C[C@@H]1OC(=O)[C@@H](NC(=O)c2cccc(NC=O)c2O)[C@@H](C)OC(=O)[C@H](Cc2ccccc2)[C@H]1O [SPLENOCIN J] | 826 |

Assay: Therapeutic index, ratio of LD50 for BALB/c mouse TH2 cells to IC50 for pro-inflammatory cytokine production in BALB/c mouse TH2 cells
Type: cell-based
Conditions: read-out: TI
Outline: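 Splenocytes came from OVA/alum-immunised female BALB/c mice (25 µg OVA s.c. weekly for 4 weeks) and were held at 1.3 × 10^6 cells/mL in RPMI-1640. They were exposed to compound in DMSO with OVA for 48 h, with DMSO ± OVA control wells. Cytokines in the supernatant were measured by sandwich ELISA. Viability of adherent cells was scored by trypan blue hemocytometer counting.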

| SMILES | selectivity ratio |
| --- | --- |
| CC(C)C(=O)O[C@H]1[C@H](C)OC(=O)[C@@H](NC(=O)c2cccc(NC=O)c2O)[C@@H](C)OC(=O)[C@@H]1Cc1ccccc1 [SPLENOCIN B] | > 500 |

Assay: Inhibition of pro-inflammatory cytokine IL5 production in ovalbumin-stimulated BALB/c mouse TH2 cells at 5 nM after 48 hrs by sandwich-ELISA relative to control
Type: functional
Parameters: scale not given: the % may be the effect or the level left
Conditions: not given
Outline: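 Splenocytes from female BALB/c mice (6-8 weeks) were used, taken after weekly subcutaneous immunisation for 4 weeks with 25 µg OVA on 1 mg alum in PBS. Cells were held at 1.3 × 10^6 cells/mL in RPMI-1640 and given compound in DMSO plus OVA for 48 h. Controls were DMSO ± OVA wells. Supernatant IL-5 was read by colorimetric sandwich ELISA.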

| SMILES | Activity [%] |
| --- | --- |
| C[C@@H]1C[C@H]2[C@@H]3CCC4=CC(=O)C=C[C@]4(C)[C@@]3(F)[C@@H](O)C[C@]2(C)[C@@]1(O)C(=O)CO [DEXAMETHASONE] | >80 |
| CC(C)C(=O)O[C@H]1[C@H](C)OC(=O)[C@@H](NC(=O)c2cccc(NC=O)c2O)[C@@H](C)OC(=O)[C@@H]1Cc1ccccc1 [SPLENOCIN B] | >80 |

Assay: Inhibition of pro-inflammatory cytokine TNFalpha production in ovalbumin-stimulated BALB/c mouse APC at 10 nM after 48 hrs by sandwich-ELISA relative to control
Type: functional
Parameters: scale not given: the % may be the effect or the level left
Conditions: not given
Outline: as §1

| SMILES | Activity [%] |
| --- | --- |
| CC(C)C(=O)O[C@H]1[C@H](C)OC(=O)[C@@H](NC(=O)c2cccc(NC=O)c2O)[C@@H](C)OC(=O)[C@@H]1Cc1ccccc1 [SPLENOCIN B] | 75 |
| CCCCCC[C@H]1C(=O)O[C@H](C)[C@H](NC(=O)c2cccc(NC=O)c2O)C(=O)O[C@@H](C)[C@@H]1OC(=O)c1ccccc1 [SPLENOCIN G] | 75 |
